# According to PubChem BioAssay:
# Active and inactive are the calls of the source.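 Rule for the calls, unless noted: active = GFP response above 150% of the DMSO level; inconclusive = fewer than 70 events counted for a yeast strain; inactive = the rest.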
# Experiments:
# [1] = RPL19A-GFP modulators, yeast TOR pathway, confirmation, cell-based, S. cerevisiae, flow cytometry, cherry picks, mother/daughter gates (AID 2270;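 active = GFP response below 50% of the DMSO control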); conditions: S. cerevisiae RPL19A-GFP strain, 3 h, at 10 µM, stronger effect = lower value, 100 = same GFP as DMSO wells
# [2] = LAP4-GFP expression modulators in yeast, confirmation, cell-based, cherry picks, flow cytometry, mother/daughter gates (AID 2271;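 active = GFP response above 150% of the DMSO control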;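 note: ratio of sample to DMSO plate mean so 100% equals DMSO level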); conditions: S. cerevisiae LAP4-GFP strain, 3 h, at 10 µM, stronger effect = higher value, 100 means same as DMSO control
# How it was run: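 System: Alexa 633-stained baker's yeast GFP-fusion strain / Medium: synthetic complete (SC) yeast growth medium / Doses: compound at 10 µM, single point / Times: 3 h treatment at 30 °C with rotation / Detection: HT flow cytometry, GFP fluorescence channel / Benchmarks: DMSO-only negative wells, rapamycin 400 ng/mL positive wells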
# [3] = modulators of MEP2-GFP levels in yeast, confirmation, S. cerevisiae, flow cytometry GFP, cherry picks (AID 2272;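 active = GFP response above 150% of the DMSO control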;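 note: ratio of well signal to plate DMSO mean so 100% equals DMSO level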); conditions: S. cerevisiae MEP2-GFP strain, 3 h, at 10 µM, stronger effect = higher value
# [4] = AGP1-GFP expression modulators, hit retest, confirmation, cell-based, flow cytometry, S. cerevisiae, cherry picks (AID 2273);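 note: median GFP channel fluorescence over the whole cell population gate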; conditions: S. cerevisiae AGP1-GFP strain, 3 h, at 10 µM
# [5] = modulators of CIT2-GFP expression in yeast, confirmation, S. cerevisiae, GFP fusion, cherry picks, mother/daughter gates (AID 2274); conditions: S. cerevisiae CIT2-GFP strain, flow cytometry, 3 h, at 10 µM, stronger effect = higher value
# [6] = measured here: daughter cell gate
# [7] = measured here: mother cell gate
# [8] = measured here: daughter cell gate response
# [9] = measured here: mother cell gate response
Compound,GFP response vs DMSO [1],"GFP response vs DMSO [1, 6] [%]","GFP response vs DMSO [1, 7] [%]",GFP response relative to DMSO [2],"GFP response relative to DMSO [2, 8] [%]","GFP response relative to DMSO [2, 9] [%]",GFP response vs DMSO [3],"GFP response, % of DMSO [4]","GFP response, % of DMSO [5]","GFP response, % of DMSO [5, 6] [%]","GFP response, % of DMSO [5, 7] [%]"
CCOC(=O)C1(CCCc2ccccc2)CCN(C(=O)c2cc(C)nn2CC)CC1,99.3% (inactive),99.8,99.8,98.8% (inactive),102,98.5,97.5% (inactive),99.3% (inactive),102% (inactive),104,101
CCOc1ccc(Nc2ccc(C(=O)O)cc2[N+](=O)[O-])cc1,102% (inactive),98.4,104,101% (inactive),99.1,100,101% (inactive),97.8% (inactive),98.8% (inactive),95.6,96.8
O=c1c2ccccc2nc(-c2ccccc2)n1CCN1CCOCC1,101% (inactive),102,101,97% (inactive),97.5,98.4,101% (inactive),106% (inactive),98.8% (inactive),95.6,96.8
COc1ccc(N2CCN(C(=O)c3ccc(C)cc3Cl)CC2)cc1,101% (inactive),98.1,102,97.4% (inactive),98.7,99.3,104% (inactive),95.9% (inactive),92.6% (inactive),93.2,92.3
COC(=O)c1ccc(CS(=O)(=O)c2ccc(F)cc2)o1,97.8% (inactive),98.1,95.9,98.9% (inactive),99,98.4,103% (inactive),102% (inactive),100% (inactive),99.3,98.2
CCOC(=O)Cc1csc(NC(=O)c2sc3nc4ccc(CC)cc4cc3c2N)n1,98.9% (inactive),99.5,99.4,95.3% (inactive),94.4,97.4,108% (inactive),107% (inactive),98.6% (inactive),99.3,99.3
COc1ccc(NC(=S)N2CCC(c3ccccc3)C2)cc1 (centres undefined),103% (inactive),98.8,98,97% (inactive),95.9,97.3,101% (inactive),98.6% (inactive),97.3% (inactive),93.8,94.4
COc1ccccc1N1CCN(C2CCCN(Cc3cc(F)cc(F)c3)C2)CC1 (centres undefined),96% (inactive),97.3,95.9,98.9% (inactive),97.5,98.4,99.3% (inactive),102% (inactive),103% (inactive),99.3,104
Cc1ccc(N(C(=O)CCCC(=O)Nc2ccccn2)C(C(=O)NC2CCCC2)c2ccc(O)cc2)cc1C (centres undefined),98.4% (inactive),99,99.8,98.7% (inactive),98.7,98.3,117% (inactive),111% (inactive),111% (inactive),108,112
Cc1ccc(/C=N/NC(=O)c2ccccn2)s1,99.2% (inactive),97.1,97,99.5% (inactive),95.9,99.4,101% (inactive),95.1% (inactive),94.4% (inactive),93.8,94.4
C=CCOc1ccccc1C(=O)/C=C1/C(=O)Nc2ccccc21,101% (inactive),102,95,142% (inactive),130,148,94.7% (inactive),100% (inactive),91.5% (inactive),95.6,88.2
CCCc1[nH]nc2c1C(c1cc(OC)ccc1F)C(C#N)=C(N)O2 (centres undefined),98% (inactive),99.3,97.7,101% (inactive),101,100,96.8% (inactive),101% (inactive),105% (inactive),103,104
COCCNC(=O)/C(C#N)=C/c1c(N2CC(C)OC(C)C2)nc2ccccn2c1=O (centres undefined),100% (inactive),98.6,100,98.2% (inactive),95.9,97.3,103% (inactive),98.8% (inactive),102% (inactive),101,101
CCCCOC(=O)C1CCC[C@@H](C)N1 (some centres undefined),101% (inactive),102,100,98.9% (inactive),101,99.5,103% (inactive),102% (inactive),100% (inactive),101,100
COc1ccc(OC(=O)c2cc(S(=O)(=O)N3CCCC3)ccc2Cl)cc1,97.6% (inactive),96.9,97.2,97.9% (inactive),99.2,97.2,98.3% (inactive),94.3% (inactive),101% (inactive),103,101
C=CCn1c(=O)c(C(=O)Nc2ccccc2O)c(O)c2ccccc21,99.8% (inactive),98.9,101,108% (inactive),106,106,105% (inactive),98.7% (inactive),104% (inactive),105,102
O=C(NCc1ccc2c(c1)OCO2)c1nc(S(=O)(=O)Cc2ccccc2F)ncc1Cl,99.1% (inactive),99.3,97.8,101% (inactive),104,102,103% (inactive),100% (inactive),94.4% (inactive),94,96
CCOC(=O)c1csc(Nc2nc3ccc(F)cc3s2)n1,94.6% (inactive),95.2,94.2,103% (inactive),102,104,99% (inactive),93.4% (inactive),95.9% (inactive),97.4,95.6
O=C(Nc1ccccc1N1CCOCC1)c1ccc([N+](=O)[O-])o1,58.5% (inactive),82.8,47.8,128% (inactive),104,116,90.5% (inactive),87.6% (inactive),63.9% (inactive),77.5,55.2
COC(=O)c1ccc(N2C(=O)CC(Sc3n[nH]c(C)n3)C2=O)cc1 (centres undefined),101% (inactive),103,98,128% (inactive),130,131,108% (inactive),101% (inactive),106% (inactive),108,103
Cc1ccc(/C=C/C(=O)NC2CCCCCCC2)o1,98.8% (inactive),99.4,98.2,125% (inactive),120,130,102% (inactive),90.8% (inactive),101% (inactive),105,97.3
COc1ccc(-c2cc(=O)n(-c3nc4ccccc4[nH]3)[nH]2)cc1,98.6% (inactive),101,99.3,117% (inactive),119,113,103% (inactive),98% (inactive),95.9% (inactive),97.4,94.4
CC1=NNC(=O)/C1=C\c1cn(-c2ccccc2)nc1-c1ccccc1,98% (inactive),82.8,95.5,242% (active),164,236,110% (inactive),124% (inactive),115% (inactive),93.7,104
CN(c1ccccc1)S(=O)(=O)c1ccc(C(=O)Nc2nnc(-c3ccc(F)cc3)o2)cc1,99.1% (inactive),102,98.6,122% (inactive),128,120,149% (inactive),106% (inactive),131% (inactive),133,128
